Assay results from different studies.
AXL: Tyrosine-protein kinase receptor UFO (AXL, Homo sapiens, UniProt P30530)

SMILES	target	read-out	action	technique	concentration	quantity	value
Cn1cncc1[C@](O)(COc1ccc(C#N)cc1-c1ccc(OC(F)(F)F)cc1)c1ccc(C#N)cc1	AXL	cell-free assay	–	competition with immobilised ligand	1 µM	remaining binding	100%
O=c1[nH]c2ccccc2n1C1CCN(Cc2ccc(-c3[nH]c4cc5ncnc5cc4nc3-c3ccccc3)cc2)CC1	AXL	cell-free assay	–	–	0.5 µM	remaining signal	105%
C#Cc1n[nH]c2c(-c3cn(C(C)c4ccccn4)c(=O)[nH]c3=O)cc(F)cc12 (centres unmarked)	Tyrosine-protein kinase receptor UFO (AXL, Homo sapiens, UniProt P30530, R499C)	enzyme activity	inhibitor	–	1 µM	inhibition	67.6%
Nc1ncc(-c2nc(N3CCOCC3)nc(N3CCOCC3)n2)c(C(F)F)n1	AXL	binding	–	competition with immobilised ligand	10 µM	remaining binding	91%
COc1cc(Nc2ncc(F)c(Nc3ccc4c(n3)NC(=O)C(C)(C)O4)n2)cc(OC)c1OC	AXL	binding	–	competition with immobilised ligand	10 µM	inhibition	100%
COc1ncccc1-c1cnn2ccc(N3CCN(C(=O)OC(C)C)CC3)nc12	AXL	binding	–	competition with immobilised ligand	1 µM	remaining binding	100%
Cn1cc(-c2cccc(N3CCc4c(sc5c4CC(C)(C)C5)C3=O)c2CO)cc(Nc2ccncn2)c1=O	AXL	enzyme activity	inhibitor	–	1 µM	inhibition	3%
Cc1nn(C)cc1-c1nc2c(N3CCN(Cc4ccc(Cl)cc4)CC3)c(Cl)cnc2[nH]1	AXL	binding	–	competition with immobilised ligand	1 µM	remaining binding	2.2%
Cn1cc(-c2cc(F)cc(N3CCn4c(cc5c4CCCC5)C3=O)c2CO)cc(Nc2ccc(N3CCN(C4COC4)CC3)cn2)c1=O	AXL	enzyme activity	inhibitor	–	0.1 µM	inhibition	12%
N#CC1(c2ccccn2)CCN(Cc2cc(C(=O)O)c(=O)n3ccccc23)CC1	AXL	cell-free assay	–	competition with immobilised ligand	1 µM	remaining binding	91%
CC(C)(C)c1cc(C=C(C#N)C#N)cc(Br)c1O	AXL	enzyme activity	inhibitor	–	0.5 µM	remaining activity	103%
